Measurements taken from ChEMBL document CHEMBL3091463, “Cytotoxic ent-kaurane diterpenoids from Salvia cavaleriei” (J Nat Prod, 2013).

What was measured:
[1] = test system: MCF7; assay: Cytotoxicity against human MCF7 cells after 48 hrs by MTS assay; type: functional, cell-based; conditions: MCF7, 48 h
Procedure, shortened: (§1)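 Cells were kept in RPMI-1640 or DMEM with 10% FBS at 37 °C under 5% CO2 and seeded at 1 × 10^5 cells/mL, with adherent cells allowed 12 h to attach. Compounds were tested at 0.064, 0.32, 1.6, 8 and 40 μM, in triplicate, for 48 h at 37 °C. Cisplatin and paclitaxel were the positive controls. MTS was then added for 4 h and absorbance read at […]. IC50 was calculated by the Reed and Muench method.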

[2] = test system: HL-60; assay: Cytotoxicity against human HL60 cells after 48 hrs by MTS assay; type: functional, cell-based; conditions: HL-60, 48 h; procedure, shortened: as §1
[3] = Cytotoxicity against human BEAS2B cells after 48 hrs by MTS assay; type: cell-based; conditions: BEAS-2B
[4] = test system: A549; assay: Cytotoxicity against human A549 cells after 48 hrs by MTS assay; type: functional, cell-based; conditions: A549, 48 h; procedure, shortened: as §1
[5] = test system: SMMC-7721; assay: Cytotoxicity against human SMMC7721 cells after 48 hrs by MTS assay; type: functional, cell-based; conditions: SMMC-7721, 48 h; procedure, shortened: as §1
[6] = test system: SW480; assay: Cytotoxicity against human SW480 cells after 48 hrs by MTS assay; type: functional, cell-based; conditions: SW480, 48 h; procedure, shortened: as §1

`COC[C@H]1C(=O)[C@@]23[C@H](O)C[C@@H]4C(C)(C)[C@@H](OC(C)=O)CC[C@@]4(C)[C@@H]2C(=O)C[C@@H]1[C@H]3O` gave an IC50 [1] of 2500 nM, an IC50 [2] of 3700 nM and an IC50 [3] of 2500 nM. The IC50 [4] was 2900 nM, the IC50 [5] was 4000 nM and the IC50 [6] was 2000 nM.
`COC[C@@H]1C(=O)[C@@]23[C@H](O)C[C@@H]4[C@@](C)(COC(C)=O)CCC[C@@]4(C)[C@@H]2C(=O)C[C@@H]1[C@H]3O` showed an IC50 [1] of over 10000 nM, an IC50 [2] of over 10000 nM and an IC50 [3] of over 10000 nM. For the same molecule, the IC50 [4] was over 10000 nM, the IC50 [5] was over 10000 nM and the IC50 [6] was 6700 nM.
For `CC(=O)O[C@H]1C(=O)[C@@]2(C)[C@H]([C@H](OC(=O)c3ccccc3)[C@]3(O)C[C@H](OC(=O)[C@H](O)[C@@H](NC(=O)c4ccccc4)c4ccccc4)C(C)=C1C3(C)C)[C@]1(OC(C)=O)CO[C@@H]1C[C@@H]2O` [PACLITAXEL], the IC50 [1] was under 8 nM, the IC50 [2] was under 8 nM and the IC50 [3] was 580 nM. The IC50 [4] was under 8 nM, the IC50 [5] was under 8 nM and the IC50 [6] was under 8 nM.
Work on `COC[C@H]1C(=O)[C@@]23[C@H](O)C[C@@H]4[C@@](C)(COC(C)=O)CCC[C@@]4(C)[C@@H]2C(=O)C[C@@H]1[C@H]3O` yielded an IC50 [1] of 2000 nM, an IC50 [2] of 2800 nM and an IC50 [3] of 3000 nM. It also gave an IC50 [4] of 3000 nM, an IC50 [5] of 3500 nM and an IC50 [6] of 2600 nM.
In the case of `C=C1C(=O)[C@@]23[C@H](O)C[C@@H]4C(C)(C)[C@@H](OC(C)=O)CC[C@@]4(C)[C@@H]2C=C[C@@H]1[C@H]3O`, the IC50 [1] is reported as 1700 nM, the IC50 [2] is reported as 2100 nM and the IC50 [3] is reported as 880 nM. For the same molecule, the IC50 [4] was 3100 nM, the IC50 [5] was 2800 nM and the IC50 [6] was 2800 nM.
Work on `C=C1C(=O)[C@@]23[C@H](O)C[C@@H]4C(C)(C)[C@@H](OC(C)=O)CC[C@@]4(C)[C@@H]2[C@@H]2O[C@@H]2[C@@H]1[C@H]3O` yielded an IC50 [1] of 3000 nM, an IC50 [2] of 650 nM and an IC50 [3] of 730 nM. It also gave an IC50 [4] of 1100 nM, an IC50 [5] of 1300 nM and an IC50 [6] of 1800 nM.
With `CCOC[C@@H]1C(=O)[C@@]23[C@H](O)C[C@@H]4C(C)(C)[C@@H](OC(C)=O)CC[C@@]4(C)[C@@H]2C(=O)C[C@@H]1[C@H]3O` the IC50 [1] was over 10000 nM, the IC50 [2] was over 10000 nM and the IC50 [3] was over 10000 nM. For the same molecule, the IC50 [4] was over 10000 nM, the IC50 [5] was over 10000 nM and the IC50 [6] was over 10000 nM.
Molecule `C=C1C(=O)[C@@]23[C@H](O)C[C@@H]4C(C)(C)[C@@H](OC(C)=O)CC[C@@]4(C)[C@@H]2[C@@H](O)C[C@@H]1[C@H]3O` has an IC50 [1] of over 10000 nM, an IC50 [2] of 9700 nM and an IC50 [3] of over 10000 nM. The IC50 [4] was over 10000 nM, the IC50 [5] was 3800 nM and the IC50 [6] was 5500 nM.
`C=C1C(=O)[C@@]23[C@H](O)C[C@@H]4C(C)(C)C(=O)CC[C@@]4(C)[C@@H]2C(=O)C[C@@H]1[C@H]3O` gave an IC50 [1] of 3100 nM, an IC50 [2] of 3300 nM and an IC50 [3] of 3100 nM. It also gave an IC50 [4] of 6400 nM, an IC50 [5] of 4900 nM and an IC50 [6] of 2200 nM.
With `C=C1C(=O)[C@@]23[C@H](O)C[C@@H]4C(C)(C)[C@@H](OC(C)=O)CC[C@@]4(C)[C@@H]2C(=O)C[C@@H]1[C@H]3O` the IC50 [1] was 2500 nM, the IC50 [2] was 2800 nM and the IC50 [3] was 2000 nM. For the same molecule, the IC50 [4] was 2700 nM, the IC50 [5] was 3000 nM and the IC50 [6] was 1600 nM.
Molecule `C=C1C(=O)[C@@]23[C@H](O)C[C@@H]4[C@@](C)(COC(C)=O)CCC[C@@]4(C)[C@@H]2C(=O)C[C@@H]1[C@H]3O` has an IC50 [1] of 1800 nM, an IC50 [2] of 710 nM and an IC50 [3] of 870 nM. It also gave an IC50 [4] of 940 nM, an IC50 [5] of 960 nM and an IC50 [6] of 1700 nM.
`COC[C@@H]1C(=O)[C@@]23[C@H](O)C[C@@H]4C(C)(C)C(=O)CC[C@@]4(C)[C@@H]2C(=O)C[C@@H]1[C@H]3O` showed an IC50 [1] of over 10000 nM, an IC50 [2] of over 10000 nM and an IC50 [3] of over 10000 nM. For the same molecule, the IC50 [4] was over 10000 nM, the IC50 [5] was over 10000 nM and the IC50 [6] was over 10000 nM.
In the case of `C=C1C(=O)[C@@]23[C@H](O)C[C@@H]4C(C)(C)[C@@H](O)CC[C@@]4(C)[C@@H]2C(=O)C[C@@H]1[C@H]3O`, the IC50 [1] is reported as over 10000 nM, the IC50 [2] is reported as over 10000 nM and the IC50 [3] is reported as over 10000 nM. The IC50 [4] was over 10000 nM, the IC50 [5] was over 10000 nM and the IC50 [6] was 7600 nM.
Molecule `CCOC[C@H]1C(=O)[C@@]23[C@H](O)C[C@@H]4C(C)(C)[C@@H](OC(C)=O)CC[C@@]4(C)[C@@H]2C(=O)C[C@@H]1[C@H]3O` has an IC50 [1] of 3100 nM, an IC50 [2] of 3300 nM and an IC50 [3] of 2800 nM. For the same molecule, the IC50 [4] was 3500 nM, the IC50 [5] was 3500 nM and the IC50 [6] was 3000 nM.
For `C=C1C(=O)[C@@]23[C@H](O)C[C@@H]4C(C)(C)C(=O)CC[C@@]4(C)[C@@H]2[C@H](O)C[C@@H]1[C@H]3O`, the IC50 [1] was over 10000 nM, the IC50 [2] was over 10000 nM and the IC50 [3] was over 10000 nM. For the same molecule, the IC50 [4] was over 10000 nM, the IC50 [5] was over 10000 nM and the IC50 [6] was 8100 nM.
`C=C1C(=O)[C@@]23[C@H](O)C[C@@H]4C(C)(C)[C@@H](OC(C)=O)CC[C@@]4(C)[C@@H]2[C@H](O)C[C@@H]1[C@H]3O` gave an IC50 [1] of 3400 nM, an IC50 [2] of 2500 nM and an IC50 [3] of 2800 nM. The IC50 [4] was 3500 nM, the IC50 [5] was 1100 nM and the IC50 [6] was 1400 nM.
